# Tests used:
# Gamma-secretase = experiment: Inhibition of gamma secretase-mediated amyloid beta42 production in HEK293 cells; format: cell-based, Homo sapiens
# Procedure, shortened: (§1)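 HEK293 cells stably transfected with APP (Swedish plus London mutations, pcDNA3.1) treated with compound for 5 h; Aβ in conditioned medium read by MSD sandwich immunoassay: Aβ42 with TAG-G2-11/biotin-4G8, Aβ40 with TAG-G2-10/biotin-4G8, total Aβ with TAG-W02/biotin-4G8. IC50 from Aβ42; ratio is total Aβ over Aβ42.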
# [1] = Selectivity ratio of total amyloid beta to amyloid beta 42; procedure, shortened: as §1
# [2] = Cmax in rat at 10 mg/kg, po after 1 hr; format: ADME, organism-based; parameters: dose 10 mg/kg, route oral; conditions: in vivo
# Procedure, shortened: (§2)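 Rats given a single 10 mg/kg oral dose. Plasma sampled over 0–6 h for AUC and Cmax, with the time of Cmax recorded. Brain level (ng/g) and brain:plasma concentration ratio taken at 6 h.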
# [3] = Selectivity ratio of drug level in brain to plasma in rat at 10 mg/kg, po after 6 hrs; format: ADME, organism-based; parameters: dose 10 mg/kg, route oral; conditions: read-out: BPR; procedure, shortened: as §2
# Rattus norvegicus [4] = experiment: Reduction in amyloid beta 42 level in po dosed rat CSF; parameters: scale not given: the % may be the effect or the level left
# [5] = AUC (0 to 6 hrs) in rat at 10 mg/kg, po; format: ADME, organism-based; parameters: time < 6 hr, dose 10 mg/kg, route oral; conditions: plasma; procedure, shortened: as §2
# [6] = Drug level in rat brain at 10 mg/kg, po after 6 hrs; format: ADME, organism-based; parameters: dose 10 mg/kg, route oral; conditions: read-out: Drug uptake; procedure, shortened: as §2
# [7] = AUC (0 to 6 hrs) in po dosed rat; format: ADME, organism-based; parameters: time < 6 hr, route oral; conditions: plasma; procedure, shortened: as §2
# Plasma = experiment: Drug level in rat plasma at 30 mg/kg, po; conditions: in vivo
# Rattus norvegicus [8] = experiment: Reduction in amyloid beta 42 level in rat CSF at 30 mg/kg, po; parameters: scale not given: the % may be the effect or the level left
# [9] = Cmax in rat at 10 mg/kg, po after 2 hrs; format: ADME, organism-based; parameters: dose 10 mg/kg, route oral; conditions: in vivo; procedure, shortened: as §2
# Brain = experiment: Drug level in rat brain at 30 mg/kg, po; conditions: in vivo, read-out: Drug uptake
# Rattus norvegicus [10] = experiment: Reduction in amyloid beta 42 level in rat CSF at 100 mg/kg, po; parameters: scale not given: the % may be the effect or the level left
# Mus musculus [11] = experiment: Reduction in total amyloid beta level in CRND8 transgenic mouse plasma at 30 mg/kg, po; format: functional; parameters: scale not given: the % may be the effect or the level left
# Procedure, shortened: (§3)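 CRND8 transgenic mice dosed orally at 30 mg/kg. Plasma Aβ42 and total Aβ sampled 3 h after dosing.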
# Mus musculus [12] = experiment: Reduction in amyloid beta 42 level in transgenic CRND8 mouse plasma at 30 mg/kg, po; format: functional; parameters: scale not given: the % may be the effect or the level left; procedure, shortened: as §3
# Mus musculus [13] = experiment: Reduction in amyloid beta 42 level in CRND8 transgenic mouse cortical at 30 mg/kg, po; format: functional; parameters: scale not given: the % may be the effect or the level left
Structure (SMILES),IC50 (Gamma-secretase),Ratio [1],further results
COc1cc([C@H](O)C2CNC(=N)N([C@@H](C)c3ccc(F)cc3)C2=O)ccc1-n1cnc(C)c1 (some centres undefined),> 20000 nM,–,–
COc1cc(/C=C2\NC(=O)N([C@@H](C)c3ccc(F)cc3)C2=O)ccc1-n1cnc(C)c1,163 nM,141,–
COc1cc(/C=C2\N=C(N)N([C@H](CCO)c3ccc(F)cc3)C2=O)ccc1-n1cnc(C)c1,229 nM,87,–
COc1cc(/C=C2\N=C(N)N([C@H](CO)c3ccc(F)cc3)C2=O)ccc1-n1cnc(C)c1,139 nM,113,–
COC1=N/C(=C\c2ccc(-n3cnc(C)c3)c(OC)c2)C(=O)N1[C@@H](C)c1ccc(F)cc1,864 nM,23,–
COc1cc(/C=C2\N=C(N)N(Cc3ccc(F)cc3)C2=O)ccc1-n1cnc(C)c1,144 nM,139,–
CCN1CCCC(c2ccc(F)cc2)N2C(=O)/C(=C/c3ccc(-n4cnc(C)c4)c(OC)c3)N=C12 (racemic) [listing 1 of 2 here],117 nM,–,–
"COc1cc(/C=C2\N=C3NCCC(c4ccc(F)cc4)N3C2=O)ccc1-n1cnc(C)c1 (single isomer, unassigned; (+))",106 nM,188,–
CNC1=N/C(=C\c2ccc(-n3cnc(C)c3)c(OC)c2)C(=O)N1[C@@H](C)c1ccc(F)cc1,411 nM,25,–
"CCN1CCCC(c2ccc(F)cc2)N2C(=O)/C(=C/c3ccc(-n4cnc(C)c4)c(OC)c3)N=C12 (single isomer, unassigned; (-)) [listing 1 of 2 here]",73 nM,–,Cmax [2]: 4.2 µM; Kp at 6 h [3]: 0.3; Activity (Rattus norvegicus [4]): 8%; AUC(0-t) at 6 h [5]: 16.9 µM·h; concentration at 6 h [6]: 275 ng/g
COc1cc(/C=C2\N=C(NCCO)N([C@H](C)c3ccc(F)cc3)C2=O)ccc1-n1cnc(C)c1,63 nM,27,–
"CCN1CCC(c2ccc(F)cc2)N2C(=O)/C(=C/c3ccc(-n4cnc(C)c4)c(OC)c3)N=C12 (single isomer, unassigned; (+))",85 nM,71,–
COc1cc(Cc2c[nH]c(=N)n([C@@H](C)c3ccc(F)cc3)c2=O)ccc1-n1cnc(C)c1,446 nM,–,–
COc1cc(/C=C2\CCCN([C@@H](C)c3ccc(F)cc3)C2=O)ccc1-n1cnc(C)c1,–,–,AUC(0-t) at 6 h [7]: 60.4 µM·h
COc1cc(/C=C2\N=C(NC3CC3)N([C@@H](C)c3ccc(F)cc3)C2=O)ccc1-n1cnc(C)c1,287 nM,136,–
CCNC1=N/C(=C\c2ccc(-n3cnc(C)c3)c(OC)c2)C(=O)N1[C@H](CO)c1ccc(F)cc1,91 nM,200,–
COc1cc(/C=C2\N=C(N)N([C@H](C)c3ccc(F)cc3)C2=O)ccc1-n1cnc(C)c1,94 nM,65,–
CCN1CCCC(c2ccc(F)cc2)N2C(=O)/C(=C/c3ccc(-n4cnc(C)c4)c(OC)c3)N=C12 (racemic) [listing 2 of 2 here],–,169,–
COc1cc(/C=C2\N=C(NCCO)N([C@@H](C)c3ccc(F)cc3)C2=O)ccc1-n1cnc(C)c1,218 nM,79,–
COc1cc(/C=C2\N=C(NCC3CC3)N([C@@H](C)c3ccc(F)cc3)C2=O)ccc1-n1cnc(C)c1,250 nM,71,–
"CCN1CCCC(c2ccc(F)cc2)N2C(=O)/C(=C/c3ccc(-n4cnc(C)c4)c(OC)c3)N=C12 (single isomer, unassigned; (-)) [listing 2 of 2 here]",–,215,–
CCCCNC1=N/C(=C\c2ccc(-n3cnc(C)c3)c(OC)c2)C(=O)N1[C@@H](C)c1ccc(F)cc1,258 nM,78,–
CCNC1=N/C(=C\c2ccc(-n3cnc(C)c3)c(OC)c2)C(=O)N1[C@H](C)c1ccc(F)cc1,88 nM,159,Activity (Mus musculus [11]): 10%; Kp at 6 h [3]: 1.3; Activity (Mus musculus [12]): 80%; Cmax [9]: 2.3 µM; Activity (Mus musculus [13]): 12%; AUC(0-t) at 6 h [5]: 10.1 µM·h; concentration at 6 h [6]: 914 ng/g

# Continued, in another order:
IC50 (Gamma-secretase),Ratio [1],Structure (SMILES),further results
72 nM,104,CCNC1=N/C(=C\c2ccc(-n3cnc(C)c3)c(OC)c2)C(=O)N1Cc1ccc(F)cc1,–
671 nM,32,COc1cc(/C=C2\N=C(N3CCCC3)N([C@@H](C)c3ccc(F)cc3)C2=O)ccc1-n1cnc(C)c1,–
135 nM,117,COc1cc(/C=C2\N=C3NCC(c4ccc(F)cc4)N3C2=O)ccc1-n1cnc(C)c1 (racemic),–
92 nM,42,CCCCNC1=N/C(=C\c2ccc(-n3cnc(C)c3)c(OC)c2)C(=O)N1[C@H](C)c1ccc(F)cc1,–
287 nM,70,COCCCNC1=N/C(=C\c2ccc(-n3cnc(C)c3)c(OC)c2)C(=O)N1[C@@H](C)c1ccc(F)cc1,–
322 nM,55,COc1cc(/C=C2\N=C(N)N([C@@H](C)c3ccc(F)cc3)C2=O)ccc1-n1cnc(C)c1,–
301 nM,66,COCCNC1=N/C(=C\c2ccc(-n3cnc(C)c3)c(OC)c2)C(=O)N1[C@@H](C)c1ccc(F)cc1,–
> 20000 nM,–,COc1cc(/C=C2/C(=O)N([C@@H](C)c3ccc(F)cc3)C(=N)NC2(C)C)ccc1-n1cnc(C)c1,–
163 nM,141,COc1cc(/C=C2\N=C(NCCCO)N([C@@H](C)c3ccc(F)cc3)C2=O)ccc1-n1cnc(C)c1,–
111 nM,153,COc1cc(/C=C2\N=C(NCCCO)N([C@H](C)c3ccc(F)cc3)C2=O)ccc1-n1cnc(C)c1,–
171 nM,117,CCNC1=N/C(=C\c2ccc(-n3cnc(C)c3)c(OC)c2)C(=O)N1[C@H](CCO)c1ccc(F)cc1,–
85 nM,70,CCCCNC1=N/C(=C\c2ccc(-n3cnc(C)c3)c(OC)c2)C(=O)N1Cc1ccc(F)cc1,concentration (Plasma): 7.1 µM; Kp at 6 h [3]: 0.7; Activity (Rattus norvegicus [8]): 10%; Cmax [9]: 2.3 µM; concentration (Brain): 5.9 µM; AUC(0-t) at 6 h [5]: 10 µM·h; concentration at 6 h [6]: 449 ng/g; Activity (Rattus norvegicus [10]): 38%
220 nM,97,CCNC1=N/C(=C\c2ccc(-n3cnc(C)c3)c(OC)c2)C(=O)N1[C@@H](C)c1ccc(F)cc1,–
7100 nM,–,COc1cc(/C=c2/c(=O)n([C@@H](C)c3ccc(F)cc3)c3n2CCCN=3)ccc1-n1cnc(C)c1,–
955 nM,21,COc1cc(/C=C2\N=C(N3CCCCC3)N([C@@H](C)c3ccc(F)cc3)C2=O)ccc1-n1cnc(C)c1,–
3500 nM,–,COc1cc(/C=C2\NC(=O)N([C@H](C)c3ccc(F)cc3)C2=O)ccc1-n1cnc(C)c1,–
56 nM,159,"CCN1CC(c2ccc(F)cc2)N2C(=O)/C(=C/c3ccc(-n4cnc(C)c4)c(OC)c3)N=C12 (single isomer, unassigned; (-))",–
158 nM,68,COc1cc(/C=C2\N=C(NCC3CC3)N([C@H](C)c3ccc(F)cc3)C2=O)ccc1-n1cnc(C)c1,–
503 nM,40,COc1cc(/C=C2\N=C3NCCCC(c4ccc(F)cc4)N3C2=O)ccc1-n1cnc(C)c1 (racemic),–
